Measured values of several laboratories.
Organism: Plasmodium falciparum
Observed: parasite growth

For `CO[C@H]1C[C@H](O[C@@H]2/C(C)=C/C[C@@H]3C[C@@H](C[C@]4(CC[C@H](C)[C@@H](C5CCCCC5)O4)O3)OC(=O)[C@@H]3C=C(C)/C(=N/O)[C@H]4OC/C(=C\C=C\[C@@H]2C)[C@]43O)O[C@@H](C)[C@@H]1O`, the IC50 was 179 nM (DD2; drug-resistant strain, blood stage).
For `COc1cc(/C=C/C(=O)C(=Cc2ccc([N+](=O)[O-])cc2)C(=O)/C=C/c2ccc(O)c(OC)c2)ccc1O`, the EC50 was 9100 nM (K1; drug-resistant strain, blood stage).
For `N=C(N)N/N=C/c1c(Cl)cccc1Cl`, the IC50 was 931 nM (K1; drug-resistant strain, blood stage).
`COc1cc(/C=C/C(=O)C(=Cc2ccccc2)C(=O)/C=C/c2ccc(O)c(OC)c2)ccc1O` has an EC50 of 17100 nM (K1; drug-resistant strain, blood stage).
For `CCCCN(CCCC)C(=N)CC(O)c1cc2c(F)cc(F)cc2c2cc(C(F)(F)F)ccc12` (centres unmarked), the IC50 was 1110 nM (ELISA; 3D7; 72 h, blood stage).
`CCN(CC)CCCC(C)Nc1ccnc2cc(Cl)ccc12` (centres unmarked) gave an IC50 of 76.8 nM (DD2; drug-resistant strain).
With `COc1cc(/C=C2\CCC/C(=C\c3ccc(O)c(OC)c3)C2=O)ccc1O` the EC50 was 1300 nM (K1; drug-resistant strain, blood stage).
`CCN1CCN(Cc2ccc(Nc3nc4ccc(Oc5ccnc(NC(=O)C6CCN(C)CC6)c5)cc4n3C)cc2C(F)(F)F)CC1` has an IC50 of 55.7 nM (flow cytometry; DD2; 72 h, blood stage).
`N=C(CC(O)c1cc2c(F)cc(F)cc2c2cc(C(F)(F)F)ccc12)N1CCC(F)(F)CC1` (centres unmarked) has an IC50 of 14.4 nM (ELISA; 3D7; 72 h, blood stage).
For `COc1cc(/C=C/c2cc(/C=C/c3ccc(O)c(OC)c3)n(-c3cccc([N+](=O)[O-])c3)n2)ccc1O`, the EC50 was 16700 nM (K1; drug-resistant strain, blood stage).
For `CC(C)(C)CNC(=N)CC(O)c1cc2c(F)cc(F)cc2c2cc(C(F)(F)F)ccc12` (centres unmarked), the IC50 was 6020 nM (ELISA; 3D7; 72 h, blood stage).
For `COc1cc(/C=C/C(=O)/C=C/c2ccc(O)c(OC)c2)ccc1O`, the EC50 was 2530 nM (K1; drug-resistant strain, blood stage).
`N=C(CC(O)c1cc2c(F)cc(F)cc2c2cc(C(F)(F)F)ccc12)Nc1ccc(-c2ccc(F)cc2)cc1` (centres unmarked) has an IC50 of 8.1 nM (ELISA; 3D7; 72 h, blood stage).
The IC50 of `C[C@@H]1CC[C@H]2[C@@H](C)C(=O)O[C@@H]3O[C@@]4(C)CC[C@@H]1[C@]32OO4` is reported as 19.5 nM (SYBR Green; 3D7; blood stage).
`COc1cc(/C=C/c2cc(/C=C/c3ccc(O)c(OC)c3)n(-c3ccc(Cl)cc3Cl)n2)ccc1O` has an EC50 of 25900 nM (K1; drug-resistant strain, blood stage).
`C[C@@H]1CC[C@H]2[C@@H](C)C(=O)O[C@@H]3O[C@@]4(C)CC[C@@H]1[C@]32OO4` gave an IC50 of 9.1 nM (DD2; 72 h, drug-resistant strain, blood stage).
`N=C(CC(O)c1cc2c(F)cc(F)cc2c2cc(C(F)(F)F)ccc12)Nc1ccc(N2CCC(F)(F)CC2)cc1` (centres unmarked) has an IC50 of roughly 32 nM (ELISA; 3D7 DD2; blood stage).
The IC50 of `CO[C@H]1/C=C/O[C@@]2(C)Oc3c(C)c(O)c4c(O)c(c(/C=N/N5CCN(C)CC5)c(O)c4c3C2=O)NC(=O)/C(C)=C\C=C\[C@H](C)[C@H](O)[C@@H](C)[C@@H](O)[C@@H](C)[C@H](OC(C)=O)[C@@H]1C` is reported as 33 nM (K1; drug-resistant strain, blood stage).
`Cc1cc(F)cc(C)c1NC(=N)CC(O)c1cc2c(F)cc(F)cc2c2cc(C(F)(F)F)ccc12` (centres unmarked) gave an IC50 of 11.6 nM (ELISA; 3D7; 72 h, blood stage).
The IC50 of `CCCCCCCCNC(C)C(O)c1ccc(SC(C)C)cc1` (centres unmarked) is reported as 5.1 nM (K1; drug-resistant strain, blood stage).
